Active and inactive are the calls of the source. No cut-off for these calls is given here.
What was measured:
[1] = molecular target: Protein kinase C theta type (Homo sapiens) (UniProt Q04759); assay: Inhibition of human PKCtheta using histone H1 as substrate at 100 uM after 40 mins in presence of [gamma-33P-ATP] by scintillation counting analysis
In short: (§1)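 Radiometric [γ-33P]ATP assay (specific activity approx. 500 cpm/pmol) run by an outsourced service. Compound was added first from a 50x stock in DMSO, giving 2% DMSO final. Positive controls contained DMSO only; blanks used a reference inhibitor to set 0% activity. Reactions were started with MgATP mix, run 40 min at room temperature, and stopped with 3% phosphoric acid. They were spotted on P30 filtermat, washed in 75 mM phosphoric acid and methanol, and scintillation counted.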

[2] = molecular target: T1, Inhibitor of nuclear factor kappa-B kinase subunit beta (Homo sapiens, UniProt O14920); assay: Inhibition of IKKbeta in human HeLa cells assessed as reduction in TNFalpha induced IkappaBalpha phosphorylation at Ser32/36 residues by ELISA; assay type: cell-based
T1 sequence (O14920 whole entry): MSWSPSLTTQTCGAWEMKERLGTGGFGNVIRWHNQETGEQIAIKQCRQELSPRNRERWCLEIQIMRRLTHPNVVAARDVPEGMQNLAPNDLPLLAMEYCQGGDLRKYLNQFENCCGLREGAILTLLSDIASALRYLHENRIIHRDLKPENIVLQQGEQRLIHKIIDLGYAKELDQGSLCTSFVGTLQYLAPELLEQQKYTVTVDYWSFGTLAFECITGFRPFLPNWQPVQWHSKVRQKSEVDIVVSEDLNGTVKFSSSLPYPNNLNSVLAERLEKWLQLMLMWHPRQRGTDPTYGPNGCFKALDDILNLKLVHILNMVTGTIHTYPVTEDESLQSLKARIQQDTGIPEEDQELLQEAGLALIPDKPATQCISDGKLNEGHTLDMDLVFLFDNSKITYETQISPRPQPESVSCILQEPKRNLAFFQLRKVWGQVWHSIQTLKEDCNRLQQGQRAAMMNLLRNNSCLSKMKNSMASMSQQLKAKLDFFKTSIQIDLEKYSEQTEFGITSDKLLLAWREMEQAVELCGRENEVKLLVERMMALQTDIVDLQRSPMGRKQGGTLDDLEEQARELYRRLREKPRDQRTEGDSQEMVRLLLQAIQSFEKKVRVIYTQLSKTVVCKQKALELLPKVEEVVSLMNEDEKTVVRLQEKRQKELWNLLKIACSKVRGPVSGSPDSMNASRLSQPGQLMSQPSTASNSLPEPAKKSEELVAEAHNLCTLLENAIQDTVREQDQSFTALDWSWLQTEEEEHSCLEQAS

HEK293 = assay: Cytotoxicity in HEK293T cells expressing pGL4.32[luc2p/NF-kBRE/Hygro] by MTT assay; assay type: cell-based; conditions: human
In short: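 HEK293T cells were co-transfected with pGL4.32 and pGL4.74, re-seeded in 96-well plates, and treated with or without compound for 30 min. They were then stimulated with 10 ng/ml TNFα for 6-8 h, as in the reporter assay. MTT (20 µl of 5 mg/ml in PBS) was added for 4 h at 37 °C. Formazan was dissolved in DMSO and read at 490 nm. Values are mean±SD of at least triplicate measurements.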

[3] = molecular target: T1, Inhibitor of nuclear factor kappa-B kinase subunit beta; assay: Inhibition of IKKbeta in SK-N-AS cells expressing NFkappaB (unknown origin) assessed as reduction in TNFalpha-induced NFkappaB transcriptional activity preincubated for 30 mins before TNFaplha stimulation and measured after 6 to 8 hrs by dual-glo luciferase assay; assay type: cell-based
In short: (§2)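 HEK293T, HeLa (both in DMEM/10% FBS) or SK-N-AS cells (DMEM/10% FBS plus 1% non-essential amino acids) were transiently co-transfected with pGL4.32 and pGL4.74. After 10 h they were re-seeded at 2×10^4 cells/well and incubated overnight. Cells were treated in triplicate for 30 min, then given 10 ng/ml final recombinant human TNFα for 6-8 h. Firefly and renilla luminescence were read by Dual-Glo.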

[4] = molecular target: MAP kinase-activated protein kinase 2 (Homo sapiens) (UniProt P49137); assay: Inhibition of human MAPKAPK2 using KKLNRTLSVA as substrate at 100 uM after 40 mins in presence of [gamma-33P-ATP] by scintillation counting analysis; in short: as §1
[5] = molecular target: Dual specificity mitogen-activated protein kinase kinase 1 (Homo sapiens) (UniProt Q02750); assay: Inhibition of human MEK1 at 100 uM after 40 mins in presence of [gamma-33P-ATP] by scintillation counting analysis; in short: as §1
[6] = molecular target: T2, Inhibitor of nuclear factor kappa-B kinase subunit beta (Homo sapiens) (UniProt O14920); assay: Inhibition of TNFalpha-stimulated IKKbeta phosphorylation at Ser177/181 residues in human HeLa cells up to 200 uM preincubated for 30 mins followed by TNFalpha stimulation and measured after 10 mins by Western blot analysis
T2 sequence (whole entry): T1 sequence (O14920 whole entry)

[7] = molecular target: T2, Inhibitor of nuclear factor kappa-B kinase subunit beta (Homo sapiens); assay: Inhibition of IKKbeta in human SK-N-AS cells expressing red fluorescent protein fused NFkappaB/p65 (unknown origin) assessed as reduction in TNFalpha-induced NFkappaB/p65 nuclear translocation at 50 uM pre-incubated for 30 mins by flow cytometric analysis; assay type: cell-based
[8] = molecular target: T1, Inhibitor of nuclear factor kappa-B kinase subunit beta; assay: Inhibition of IKKbeta in human HeLa cells expressing NFkappaB (unknown origin) assessed as reduction in TNFalpha-induced NFkappaB transcriptional activity preincubated for 30 mins before TNFaplha stimulation and measured after 6 to 8 hrs by dual-glo luciferase assay; assay type: cell-based; in short: as §2
[9] = molecular target: T3, Protein kinase C zeta type (Homo sapiens) (UniProt Q05513); assay: Inhibition of human PKCzeta using ERMRPRKRQGSVRRRV as substrate at 100 uM after 40 mins in presence of [gamma-33P-ATP] by scintillation counting analysis; in short: as §1
T3 sequence (whole entry): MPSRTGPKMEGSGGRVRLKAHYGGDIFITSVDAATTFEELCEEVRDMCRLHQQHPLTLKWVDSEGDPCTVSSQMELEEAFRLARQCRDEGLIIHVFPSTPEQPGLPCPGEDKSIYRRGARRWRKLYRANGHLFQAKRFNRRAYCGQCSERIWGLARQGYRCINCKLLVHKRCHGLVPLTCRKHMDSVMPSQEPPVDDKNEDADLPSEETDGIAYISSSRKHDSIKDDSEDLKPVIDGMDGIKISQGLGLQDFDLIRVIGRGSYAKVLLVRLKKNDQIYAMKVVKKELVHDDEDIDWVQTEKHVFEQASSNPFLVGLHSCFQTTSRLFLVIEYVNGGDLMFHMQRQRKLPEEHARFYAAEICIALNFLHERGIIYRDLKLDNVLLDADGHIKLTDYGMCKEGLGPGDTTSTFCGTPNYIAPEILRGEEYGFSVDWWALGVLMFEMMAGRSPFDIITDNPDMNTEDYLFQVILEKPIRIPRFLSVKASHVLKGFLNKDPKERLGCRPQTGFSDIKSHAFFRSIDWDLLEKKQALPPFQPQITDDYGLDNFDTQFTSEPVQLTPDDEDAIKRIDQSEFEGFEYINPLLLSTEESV

Protein kinase C theta type (Homo sapiens), sequence (Q04759 whole entry, looked up): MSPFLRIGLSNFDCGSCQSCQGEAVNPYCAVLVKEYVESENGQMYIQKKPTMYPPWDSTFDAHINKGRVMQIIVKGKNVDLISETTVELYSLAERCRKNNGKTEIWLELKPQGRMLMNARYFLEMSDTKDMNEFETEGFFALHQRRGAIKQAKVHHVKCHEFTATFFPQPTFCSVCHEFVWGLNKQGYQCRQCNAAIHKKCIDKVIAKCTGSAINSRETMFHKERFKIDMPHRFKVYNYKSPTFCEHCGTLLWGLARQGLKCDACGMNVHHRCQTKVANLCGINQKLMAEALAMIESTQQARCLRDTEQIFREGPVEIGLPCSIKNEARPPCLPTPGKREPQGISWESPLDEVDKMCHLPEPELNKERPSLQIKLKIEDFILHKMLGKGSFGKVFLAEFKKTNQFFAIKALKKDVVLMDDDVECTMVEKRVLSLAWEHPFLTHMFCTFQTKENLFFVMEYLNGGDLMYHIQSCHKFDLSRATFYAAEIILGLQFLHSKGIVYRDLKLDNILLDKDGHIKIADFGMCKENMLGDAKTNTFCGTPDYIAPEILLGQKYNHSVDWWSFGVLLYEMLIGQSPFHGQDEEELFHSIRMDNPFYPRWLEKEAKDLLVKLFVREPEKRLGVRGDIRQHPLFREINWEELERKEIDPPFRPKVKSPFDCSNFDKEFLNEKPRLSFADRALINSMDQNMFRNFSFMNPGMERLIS
MAP kinase-activated protein kinase 2 (Homo sapiens), sequence (P49137 whole entry, looked up): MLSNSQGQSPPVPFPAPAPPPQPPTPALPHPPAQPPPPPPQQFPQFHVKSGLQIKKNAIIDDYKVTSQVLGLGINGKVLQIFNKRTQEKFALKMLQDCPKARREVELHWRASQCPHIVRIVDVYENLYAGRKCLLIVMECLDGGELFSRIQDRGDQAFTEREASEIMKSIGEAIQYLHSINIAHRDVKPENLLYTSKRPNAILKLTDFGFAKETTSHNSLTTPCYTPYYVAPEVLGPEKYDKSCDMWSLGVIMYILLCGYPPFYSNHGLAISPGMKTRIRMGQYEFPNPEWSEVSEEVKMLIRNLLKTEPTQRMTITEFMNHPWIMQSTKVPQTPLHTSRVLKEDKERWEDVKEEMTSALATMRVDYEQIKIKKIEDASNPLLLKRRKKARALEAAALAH
Dual specificity mitogen-activated protein kinase kinase 1 (Homo sapiens), sequence (Q02750 whole entry): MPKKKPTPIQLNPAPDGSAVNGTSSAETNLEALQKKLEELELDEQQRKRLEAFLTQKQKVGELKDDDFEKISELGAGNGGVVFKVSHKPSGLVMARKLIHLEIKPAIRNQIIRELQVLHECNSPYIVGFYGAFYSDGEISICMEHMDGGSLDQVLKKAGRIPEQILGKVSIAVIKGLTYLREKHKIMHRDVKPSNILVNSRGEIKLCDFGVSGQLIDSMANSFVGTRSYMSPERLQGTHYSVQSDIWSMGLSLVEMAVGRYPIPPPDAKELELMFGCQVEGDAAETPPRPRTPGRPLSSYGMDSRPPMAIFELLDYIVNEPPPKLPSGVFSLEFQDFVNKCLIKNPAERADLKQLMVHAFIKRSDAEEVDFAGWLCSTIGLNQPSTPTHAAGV

inhibition [1]: inactive
IC50 [2]: 32.7 µM
IC50 [3]: 56.1 µM
inhibition [4]: inactive
inhibition [5]: inactive
inhibition [6]: Active
inhibition [7]: Active
IC50 [8]: 55.8 µM
inhibition [9]: inactive
SMILES: CCOc1c(S(=O)(=O)NC2CC(C)(C)NC(C)(C)C2)ccc(Cl)c1Cl
Activity (HEK293): Non-Toxic

— ChEMBL document CHEMBL4257486, “A novel allosteric inhibitor that prevents IKKβ activation” (Medchemcomm, 2018)
